ChEMBL document CHEMBL1153459, “Tetrahydropyridine derivatives with inhibitory activity on the production of proinflammatory cytokines: part 1” (Bioorg Med Chem Lett, 2009)

Assays:
[1] = test system: Blood; assay: Inhibition of LPS-induced TNFalpha production in human whole blood by immunoassay; assay type: functional, tissue-based
Summary of the method: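 Human whole blood from consenting volunteers, 988 µL aliquots, was mixed with compound in DMSO and LPS at a final 10 µg/mL, then incubated 6 h at 37 °C. Samples were chilled and spun, and plasma TNFα was measured by immunoassay. Percent inhibition was taken relative to LPS control after subtracting the unstimulated negative control. IC50 from N = 3–4.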

[2] = test system: Mus musculus; assay: Inhibition of LPS-induced TNFalpha production in orally dosed mouse after 1 hr by ELISA; assay type: functional; details: po, read-out: ID50 (the source's name)
Summary of the method: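 Mice fasted overnight (water allowed), then given compound orally as a suspension in 0.5% CMC at 10 mL/kg; controls received vehicle alone. 30 min later LPS in saline was injected i.v. at 0.45 mg/10 mL/kg; normal mice got saline. After 1 h, heparinised vena cava blood was spun and plasma TNFα measured by ELISA. % inhibition was taken against normal and control mice; ID50 derived. N = 5.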

[3] = test system: Mus musculus; assay: Inhibition of LPS-induced TNFalpha production in mouse at 50 mg/kg, po after 1 hr by ELISA; assay type: functional
Summary of the method: (§1)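 Mice were fasted overnight with water allowed. Compound was given orally as a suspension in 0.5% CMC at 10 mL/kg. After 30 min, LPS in saline was injected iv at 0.45 mg/10 mL/kg. Heparinized vena cava blood was drawn 1 h later and plasma TNFα measured by ELISA. Percent inhibition was taken versus vehicle/LPS control after subtracting normal mice. N = 5.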

[4] = test system: Mus musculus; assay: Inhibition of LPS-induced TNFalpha production in mouse at 20 mg/kg, po after 1 hr by ELISA; assay type: functional; summary of the method: as §1

In the case of `NCc1c[nH]c(-c2ccc(F)cc2)c1-c1ccncc1`, the IC50 [1] is reported as over 30 µM.

Work on `NCCCCc1c[nH]c(-c2ccc(F)cc2)c1-c1ccncc1` yielded an IC50 [1] of 13.8 µM.

`Fc1ccc(-c2[nH]cc(C3=CCNCC3)c2-c2ccncc2)cc1` gave an IC50 [1] of 1.86 µM and an ED50 [2] of 5.98 mg/kg.

With `Fc1ccc(-c2[nH]cc(CCCN3CCCCC3)c2-c2ccncc2)cc1` the IC50 [1] was 28.4 µM.

With `Fc1ccc(-c2[nH]cc(CCCN3CCNCC3)c2-c2ccncc2)cc1` the IC50 [1] was over 30 µM.

`CN1CCN(CCCc2c[nH]c(-c3ccc(F)cc3)c2-c2ccncc2)CC1` showed an IC50 [1] of over 30 µM.

Work on `Fc1ccc(-c2[nH]cc(C3CCNCC3)c2-c2ccncc2)cc1` yielded an IC50 [1] of 2.98 µM and an ED50 [2] of 17.9 mg/kg.

`Fc1ccc(-c2[nH]cc(CCCN3CCSCC3)c2-c2ccncc2)cc1` was tested, and the IC50 [1] was over 30 µM.

In the case of `CC(=O)NCCCc1c[nH]c(-c2ccc(F)cc2)c1-c1ccncc1`, the IC50 [1] is reported as over 30 µM.

Molecule `C[S+]([O-])c1ccc(-c2nc(-c3ccc(F)cc3)c(-c3ccncc3)[nH]2)cc1` (configuration not stated) [SB-203580] has an IC50 [1] of 6.4 µM and an ED50 [2] of 27.9 mg/kg.

Molecule `Fc1ccc(-c2[nH]cc(-c3ccncc3)c2-c2ccncc2)cc1` has an IC50 [1] of over 30 µM and an inhibition in vivo at 50 mg/kg [3] of 24.5%.

`Fc1ccc(-c2[nH]cc(CCCN3CCOCC3)c2-c2ccncc2)cc1` gave an IC50 [1] of over 30 µM.

For `CNCCCc1c[nH]c(-c2ccc(F)cc2)c1-c1ccncc1`, the IC50 [1] was 14.7 µM.

`Fc1ccc(-c2[nH]cc(CCCN3CCN(Cc4ccccc4)CC3)c2-c2ccncc2)cc1` showed an IC50 [1] of over 30 µM.

`NCCCc1c[nH]c(-c2ccc(F)cc2)c1-c1ccncc1` showed an IC50 [1] of 4.76 µM.

Work on `OC1(c2c[nH]c(-c3ccc(F)cc3)c2-c2ccncc2)CCNCC1` yielded an IC50 [1] of over 30 µM and an inhibition in vivo at 20 mg/kg [4] of -2.7%.

Work on `CN(C)CCCc1c[nH]c(-c2ccc(F)cc2)c1-c1ccncc1` yielded an IC50 [1] of 22.4 µM.
